# Where “and” joins values, the source holds several entries; their conditions need not be identical. Identical values can stand only once.
# How the values were obtained:
# Fibroblast = experiment: Multiplex assay against human fibroblast; type: toxicity, cell-based
# Summary of the method: (§1)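 Live cells carried four stains from seeding: Hoechst33342, BioTracker Green Microtubule Cytoskeleton Dye, MitoTracker Red and Annexin V Alexa Fluor 680. They were imaged on a CQ1 microscope at 37°C and 5% CO2 after compound addition. Using CellPathfinder machine-learning gating, cells were split into Hoechst high-intensity objects or normal cells, normal cells into healthy, pyknosed or fragmented nuclei, and pyknosed cells into mitotic or apoptotic; tubulin, mitochondrial-mass and membrane-permeability phenotypes are per cents of healthy-nucleus cells.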
# HEK-293T = experiment: Multiplex assay against HEK293T; type: toxicity, cell-based; details: human; summary of the method: as §1
# [1] = 12 h, 1 µM, compound concentration 1 uM
# [2] = 12 h, 10 µM, compound concentration 10 uM
# [3] = 24 h, 1 µM, compound concentration 1 uM
# [4] = 24 h, 10 µM, compound concentration 10 uM
# [5] = 48 h, 1 µM, compound concentration 1 uM
# [6] = 48 h, 10 µM, compound concentration 10 uM
compound,measurement,setting,value
N#Cc1ccnc(Nc2cc(C3CCN(C4COC4)CC3)cc(N3CCC(F)(F)C3)n2)c1,Population Apoptotic (%),Fibroblast; [1],14.12% and 22.64%
same,Population Fragmented Nuclei (%),Fibroblast; [1],18.52% and 8.85%
same,Population Healthy Nuclei (%),Fibroblast; [1],42.13% and 67.7%
same,Population Hoechst High Intensity Objects (%),Fibroblast; [1],0%
same,Population Membrane Permeable-Phenotype (%),Fibroblast; [1],3.3% and 2.61%
same,Population Mitochondria Different-Phenotype (%),Fibroblast; [1],16.48% and 9.8%
same,Population Mitotic Cells (%),Fibroblast; [1],85.88% and 77.36%
same,Population Normal (%),Fibroblast; [1],100%
same,Population Pyknosed Nuclei (%),Fibroblast; [1],39.35% and 23.45%
same,Population Tubulin-Different-Phenotype (%),Fibroblast; [1],31.87% and 33.33%
same,Total Cell Count,Fibroblast; [1],216 and 226
same,Population Apoptotic (%),Fibroblast; [2],60.19% and 71.72%
same,Population Fragmented Nuclei (%),Fibroblast; [2],13.02% and 15.68%
same,Population Healthy Nuclei (%),Fibroblast; [2],36.74% and 30.81%
same,Population Hoechst High Intensity Objects (%),Fibroblast; [2],0% and 0.54%
same,Population Mitochondria Different-Phenotype (%),Fibroblast; [2],35.44% and 45.61%
same,Population Mitotic Cells (%),Fibroblast; [2],39.81% and 28.28%
same,Population Normal (%),Fibroblast; [2],100% and 99.46%
same,Population Pyknosed Nuclei (%),Fibroblast; [2],50.23% and 53.51%
same,Population Tubulin-Different-Phenotype (%),Fibroblast; [2],45.57% and 73.68%
same,Total Cell Count,Fibroblast; [2],215 and 186
same,Population Apoptotic (%),Fibroblast; [3],7.81% and 14%
same,Population Fragmented Nuclei (%),Fibroblast; [3],19.58% and 9.81%
same,Population Healthy Nuclei (%),Fibroblast; [3],53.75% and 66.82%
same,Population Hoechst High Intensity Objects (%),Fibroblast; [3],0%
same,Population Membrane Permeable-Phenotype (%),Fibroblast; [3],5.43% and 4.2%
same,Population Mitochondria Different-Phenotype (%),Fibroblast; [3],19.38% and 23.08%
same,Population Mitotic Cells (%),Fibroblast; [3],92.19% and 86%
same,Population Normal (%),Fibroblast; [3],100%
same,Population Pyknosed Nuclei (%),Fibroblast; [3],26.67% and 23.36%
same,Population Tubulin-Different-Phenotype (%),Fibroblast; [3],29.46% and 47.55%
same,Total Cell Count,Fibroblast; [3],240 and 214
same,Population Apoptotic (%),Fibroblast; [4],58.59% and 84.62%
same,Population Fragmented Nuclei (%),Fibroblast; [4],13.17% and 9.55%
same,Population Healthy Nuclei (%),Fibroblast; [4],38.54% and 39.33%
same,Population Hoechst High Intensity Objects (%),Fibroblast; [4],0% and 0.56%
same,Population Membrane Permeable-Phenotype (%),Fibroblast; [4],10.13% and 20%
same,Population Mitochondria Different-Phenotype (%),Fibroblast; [4],32.91% and 55.71%
same,Population Mitotic Cells (%),Fibroblast; [4],41.41% and 15.38%
same,Population Normal (%),Fibroblast; [4],100% and 99.44%
same,Population Pyknosed Nuclei (%),Fibroblast; [4],48.29% and 51.12%
same,Population Tubulin-Different-Phenotype (%),Fibroblast; [4],37.97% and 78.57%
same,Total Cell Count,Fibroblast; [4],205 and 179
same,Population Fragmented Nuclei (%),Fibroblast; [5],19.03% and 11.35%
same,Population Healthy Nuclei (%),Fibroblast; [5],63.97% and 74.24%
same,Population Hoechst High Intensity Objects (%),Fibroblast; [5],0%
same,Population Membrane Permeable-Phenotype (%),Fibroblast; [5],2.53% and 2.94%
same,Population Mitochondria Different-Phenotype (%),Fibroblast; [5],21.52% and 11.18%
same,Population Mitotic Cells (%),Fibroblast; [5],92.86% and 57.58%
same,Population Normal (%),Fibroblast; [5],100%
same,Population Pyknosed Nuclei (%),Fibroblast; [5],17% and 14.41%
same,Population Tubulin-Different-Phenotype (%),Fibroblast; [5],32.91% and 54.12%
same,Total Cell Count,Fibroblast; [5],247 and 229
same,Population Apoptotic (%),Fibroblast; [6],59.57% and 79.01%
same,Population Fragmented Nuclei (%),Fibroblast; [6],13% and 11.52%
same,Population Healthy Nuclei (%),Fibroblast; [6],44.84% and 46.07%
same,Population Hoechst High Intensity Objects (%),Fibroblast; [6],0% and 0.52%
same,Population Membrane Permeable-Phenotype (%),Fibroblast; [6],7% and 15.91%
same,Population Mitochondria Different-Phenotype (%),Fibroblast; [6],36% and 20.45%
same,Population Mitotic Cells (%),Fibroblast; [6],40.43% and 20.99%
same,Population Normal (%),Fibroblast; [6],100% and 99.48%
same,Population Pyknosed Nuclei (%),Fibroblast; [6],42.15% and 42.41%
same,Population Tubulin-Different-Phenotype (%),Fibroblast; [6],37% and 56.82%
same,Total Cell Count,Fibroblast; [6],223 and 192
same,Population Apoptotic (%),HEK-293T; [1],18.37% and 8.2%
same,Population Fragmented Nuclei (%),HEK-293T; [1],1.49% and 2.08%
same,Population Healthy Nuclei (%),HEK-293T; [1],25.74% and 13.19%
same,Population Hoechst High Intensity Objects (%),HEK-293T; [1],0.98% and 0%
same,Population Membrane Permeable-Phenotype (%),HEK-293T; [1],0%
same,Population Mitotic Cells (%),HEK-293T; [1],81.63% and 91.8%
same,Population Normal (%),HEK-293T; [1],99.02% and 100%
same,Population Pyknosed Nuclei (%),HEK-293T; [1],72.77% and 84.72%
same,Population Tubulin-Different-Phenotype (%),HEK-293T; [1],32.69% and 42.11%
same,Total Cell Count,HEK-293T; [1],204 and 144
same,Population Apoptotic (%),HEK-293T; [2],23.38% and 27.5%
same,Population Fragmented Nuclei (%),HEK-293T; [2],5.2% and 14.04%
same,Population Healthy Nuclei (%),HEK-293T; [2],20.07% and 15.79%
same,Population Hoechst High Intensity Objects (%),HEK-293T; [2],0.37% and 0.87%
same,Population Mitotic Cells (%),HEK-293T; [2],76.62% and 72.5%
same,Population Normal (%),HEK-293T; [2],99.63% and 99.13%
same,Population Pyknosed Nuclei (%),HEK-293T; [2],74.72% and 70.18%
same,Total Cell Count,HEK-293T; [2],270 and 230
same,Population Apoptotic (%),HEK-293T; [3],44.81% and 25.93%
same,Population Fragmented Nuclei (%),HEK-293T; [3],1.81% and 1.57%
same,Population Hoechst High Intensity Objects (%),HEK-293T; [3],0.72% and 0.78%
same,Population Membrane Permeable-Phenotype (%),HEK-293T; [3],2.56% and 0%
same,Population Mitochondria Different-Phenotype (%),HEK-293T; [3],41.88% and 35.29%
same,Population Mitotic Cells (%),HEK-293T; [3],55.19% and 74.07%
same,Population Normal (%),HEK-293T; [3],99.28% and 99.22%

# — ChEMBL document CHEMBL5724801, “EUbOPEN Chemogenomics Library - Multiplex” (2024)
